{"data": "Results gathered from unrelated publications", "cell line": "SN12C", "read-out": "cell growth or viability", "note": "Each line is one published result; the experiments were not run side by side."}
{"Compound": "COc1ccc(C(=O)/C=C/c2ccc(Cl)c(Cl)c2)cc1S(N)(=O)=O", "technique": "SRB", "time": "48 h", "measurement": "GI50", "result": "1400 nM"}
{"Compound": "CC[C@@]1(O)C(=O)OCc2c1cc1n(c2=O)Cc2cc3ccccc3nc2-1", "technique": "SRB", "measurement": "GI50", "result": "20 nM"}
{"Compound": "COc1cccc(Oc2ccccc2NC(=O)CNC(=O)c2cccc3ccccc23)c1", "technique": "SRB", "time": "48 h", "measurement": "GI50", "result": "1450 nM"}
{"Compound": "S=C([S][Au-][P+](CCCCCC[P+]([Au-][S]C(=S)n1cccn1)(c1ccccc1)c1ccccc1)(c1ccccc1)c1ccccc1)n1cccn1", "measurement": "GI50", "result": "1950 nM"}
{"Compound": "COc1cc(-c2ccc(-c3ccc(C(=N)N)nc3)s2)cc(OC)c1OC", "measurement": "GI50", "result": "2050 nM"}
{"Compound": "Cc1cc(C)n(C(=S)[S][Au][PH](CCCCCC[PH]([Au][S]C(=S)n2nc(C)cc2C)(c2ccccc2)c2ccccc2)(c2ccccc2)c2ccccc2)n1", "measurement": "GI50", "result": "479 nM"}
{"Compound": "COc1ccc(-c2ccc(-c3ccc(C(=N)N)nc3)s2)cc1Cl", "measurement": "GI50", "result": "1790 nM"}
{"Compound": "COc1ccc(C(=O)/C=C/c2cccc(Br)c2)cc1S(N)(=O)=O", "technique": "SRB", "tested at": "10 µM", "measurement": "inhibition", "result": "179%"}
